ChEMBL document CHEMBL1828582, “Synthesis and Na+/H+ exchanger inhibitory activity of benzoylguanidine derivatives” (Eur J Med Chem, 2011)

Columns and labels:
[1] = Antiischemic activity against Na2S2O4-induced hypoxia/reoxygenation cell injury in neonatal rat primary cardiac myocytes assessed as increase in cell survival rate at 10^-4 mol/L by MTT assay; assay type: functional, Cardiac muscle cell
Method in brief: (§1)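 Neonatal rat primary cardiomyocytes, six wells per group. Hypoxia induced with 50 mmol/L Na2S2O4 in serum-free DMEM for 2 h, then reoxygenated 4 h in DMEM with 10% serum. Drug added in serum-free DMEM 1 h before reoxygenation, final 10^-6, 10^-5, 10^-4 mol/L. MTT (5 mg/mL) for 4 h, formazan dissolved in DMSO, A490. Survival = treated OD/normal control OD.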

[2] = Antiischemic activity against Na2S2O4-induced hypoxia/reoxygenation cell injury in neonatal rat primary cardiac myocytes assessed as cell viability at 10^-5 mol/L by MTT assay; assay type: functional; conditions: Cardiac muscle cell; method in brief: as §1
[3] = Antiischemic activity against Na2S2O4-induced hypoxia/reoxygenation cell injury in neonatal rat primary cardiac myocytes assessed as increase in cell survival rate at 10^-6 mol/L by MTT assay; assay type: functional, Cardiac muscle cell; method in brief: as §1
[4] = Antiischemic activity against Na2S2O4-induced hypoxia/reoxygenation cell injury in neonatal rat primary cardiac myocytes assessed as increase in cell survival rate at 10^-5 mol/L by MTT assay; assay type: functional, Cardiac muscle cell; method in brief: as §1
[5] = Antiischemic activity against Na2S2O4-induced hypoxia/reoxygenation cell injury in neonatal rat primary cardiac myocytes assessed as cell viability at 10^-6 mol/L by MTT assay; assay type: functional; conditions: Cardiac muscle cell; method in brief: as §1
[6] = Antiischemic activity against Na2S2O4-induced hypoxia/reoxygenation cell injury in neonatal rat primary cardiac myocytes assessed as cell viability at 10^-4 mol/L by MTT assay; assay type: functional; conditions: Cardiac muscle cell; method in brief: as §1

Row | SMILES | Activity [1] | MTT OD at 10 µM [2] | Activity [3] | Activity [4] | MTT OD at 1 µM [5] | MTT OD at 100 µM [6]
1 | COc1ccc(CN2CCN(CCOc3ccc(C(=O)NC(=N)N)cc3NC(=O)c3ccccc3[N+](=O)[O-])CC2)c(OC)c1OC | 56.48% | 0.379 absorbance | 48.05% | 51.45% | 0.353 absorbance | 0.434 absorbance
2 | COc1ccc(CN2CCN(Cc3ccc(C(=O)N=C(N)N)cc3[N+](=O)[O-])CC2)c(OC)c1OC | 69.24% | 0.44 absorbance | 50.41% | 59.78% | 0.37 absorbance | 0.532 absorbance
3 | COc1ccc(CN2CCN(CCOc3ccc(C(=O)NC(=N)N)cc3NC(=O)c3sccc3C)CC2)c(OC)c1OC | 72.41% | 0.454 absorbance | 53.22% | 61.63% | 0.391 absorbance | 0.556 absorbance
4 | COc1ccc(CN2CCN(CCOc3ccc(C(=O)NC(=N)N)cc3NC(=O)c3ccc(Cl)cc3Cl)CC2)c(OC)c1OC | 58.33% | 0.409 absorbance | 49.27% | 55.52% | 0.362 absorbance | 0.488 absorbance
